High-throughput results (PubChem)
Shown are actives, neighbours in structure and some others; about 3.7% of the full set was active somewhere.
KCNQ1 block – blocks the human KCNQ1 potassium channel. CHO-K1 KCNQ1, FluxOR thallium flux fluorescence; active compounds read high. B-score at 10 µM. actives 1.3% (n = 310,000);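 active means compounds whose thallium flux B-score, printed positive for inhibition, exceeds three library SD while starting fluorescence stays within three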;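 further: channel opened by potassium depolarization with thallium stimulus after 20 min compound exposure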
Target sequence (P51787 whole entry, looked up): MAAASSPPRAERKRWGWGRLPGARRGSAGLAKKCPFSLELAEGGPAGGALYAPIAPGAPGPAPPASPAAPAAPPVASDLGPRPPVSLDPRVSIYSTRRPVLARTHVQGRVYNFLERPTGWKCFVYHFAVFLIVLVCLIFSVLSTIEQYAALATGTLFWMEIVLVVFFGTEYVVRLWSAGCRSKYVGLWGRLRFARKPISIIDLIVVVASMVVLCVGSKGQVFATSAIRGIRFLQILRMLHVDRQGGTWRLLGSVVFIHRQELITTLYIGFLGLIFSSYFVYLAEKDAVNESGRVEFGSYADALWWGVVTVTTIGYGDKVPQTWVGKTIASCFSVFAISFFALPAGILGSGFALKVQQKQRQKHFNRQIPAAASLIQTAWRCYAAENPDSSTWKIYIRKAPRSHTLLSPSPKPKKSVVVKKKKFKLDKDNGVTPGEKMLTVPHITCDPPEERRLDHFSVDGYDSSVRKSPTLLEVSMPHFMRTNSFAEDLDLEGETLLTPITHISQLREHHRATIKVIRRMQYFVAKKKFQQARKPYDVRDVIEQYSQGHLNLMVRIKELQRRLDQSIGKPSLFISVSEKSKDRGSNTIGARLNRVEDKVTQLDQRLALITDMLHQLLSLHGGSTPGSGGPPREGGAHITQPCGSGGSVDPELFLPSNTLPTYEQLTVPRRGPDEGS
KCNQ1 pot – human KCNQ1 channel potentiation or activation. CHO-K1 KCNQ1, thallium flux FluxOR fluorescence; active compounds read high. AID 2648. B-score at 10 µM. actives 0.35% (n = 310,000);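 active means fluorescence ratio B-score, a plate-corrected score, at least three library SD, with initial intensity B-score within 5 SD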
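Test system: CHO-K1 cells stably expressing KCNQ1 / Medium: assay buffer / Also added: depolarizing K+/Tl+ stimulus, K2SO4 and Tl2SO4 each 12.5 mM in 5x stock / Incubation: 90 min dye loading and 20 min compound exposure, both at room temperature / Signal: thallium influx via FluxOR fluorescence, kinetic imaging / Evaluation: B score of baseline-normalized fluorescence ratio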
Kir21 inh – inhibitors of mouse Kir2.1 inward-rectifier potassium channel | B-score at 10 µM | P35561 | HEK293-Kir2.1, FluxOR thallium flux fluorescence; active compounds read low | actives 0.85% (n = 310,000);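 active means fluorescence ratio B-score at or below minus 3 SD of library scores, with starting-brightness B-score within 2 SD, cut at about -4.2 in these data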;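 further: channel flux triggered by added potassium and thallium sulfate stimulus; B-score of peak minus minimum fluorescence over baseline after thallium stimulus; more negative B-score means stronger Kir2.1 block with less thallium influx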
hERG protect – shields human hERG channel from block by proarrhythmic agents | Q12809 | CHO-hERG, FluxOR thallium flux, dofetilide IC70 present | activation (rescue from dofetilide block), less the hit threshold, % at 10 µM | actives 0.51% (n = 310,000) | AID 1511;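 active means activation above the mean of controls blocked by dofetilide plus 5 SD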;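 further: thallium influx through hERG after potassium depolarization seen as dye fluorescence rise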
KCNK9 block – blocks the human KCNK9 two-pore domain potassium channel; actives 1.2% (n = 310,000); HEK293 KCNK9, FluxOR thallium flux fluorescence; active compounds read low; B-score at 10 µM; Q9NPC2; AID 488922;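 active means ratio B-score over 3 SD below the library mean, with starting fluorescence within 5 SD of its mean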;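 further: negative B-score means less thallium flux so channel inhibition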
KCNK3 block – human KCNK3 channel inhibition, primary screen. O14649. CHO-KCNK3 thallium flux, FluxOR fluorescence; active compounds read low. B-score at 10 µM. actives 0.84% (n = 340,000);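 active means B-score under library mean minus 4 SD, starting fluorescence ratio at most library mean plus 5 SD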;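 further: more negative B-score means stronger inhibition of thallium flux through KCNK3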
KCNQ1 block val – confirmation of human KCNQ1 potassium channel inhibitors | shares compounds with KCNQ1 block | KCNQ1 cell line, FluxOR thallium flux fluorescence | inhibition, % at 10 µM | actives 93% (n = 1,600);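 active means primary screen active, with duplicate mean exceeding buffer control mean plus 3 SD of buffer wells, cut at about 28% in these data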;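 further: 0% = buffer control ratio and 100% = XE991 inhibitor control ratio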
CHO KCNQ1 ctr – KCNQ1 inhibitor counter-screen hit in parental CHO cells; shares compounds with KCNQ1 block; parental CHO-K1, FluxOR thallium flux fluorescence ratio; active compounds read low; zero means no signal rise above baseline; actives 21% (n = 1,600); fluorescence ratio (Tl flux) at 10 µM; AID 588366;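 active means mean of duplicate thallium-flux fluorescence ratios in parental host cells more than 5 SD below the buffer control mean, cut at about 0.38 in these data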;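 further: ratio is peak minus minimum fluorescence divided by baseline fluorescence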
KCNQ1 APC inh – blocks human KCNQ1 current in automated patch clamp | shares compounds with KCNQ1 block | KCNQ1-CHO cells | calls only at 10 µM | actives 20% (n = 490) | AID 624120;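 active means KCNQ1 current drop exceeding 3 SD of negative control wells, seen in both duplicate runs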;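 further: steady state current during a 2 s step from -80 to +40 mV; negative values mean current inhibition and positive values mean potentiation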
KCNQ2 inh – selectivity of KCNQ1 inhibitors: inhibition of rat KCNQ2 channel; inhibition, % at 10 µM; actives 71% (n = 1,600); KCNQ2 cells, FluxOR thallium flux fluorescence; AID 651746; shares compounds with KCNQ1 block;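 active means mean percent inhibition of the KCNQ2 thallium signal more than 5 SD above the buffer-only control wells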;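 further: KCNQ2 expressed in CHO cells; 0% = buffer control wells and 100% = XE-991 inhibitor control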
KCNQ1 KCNE1 spec – human KCNQ1/KCNE1 inhibition in KCNQ1 specificity screen | inhibition, % at 10 µM | shares compounds with KCNQ1 block | actives 77% (n = 1,600) | KCNQ1/KCNE1 cells, FluxOR thallium flux fluorescence | AID 652147;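 active means mean percent inhibition of duplicate wells above the buffer-only control mean plus 3 SD of those controls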;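 further: 0% = buffer only wells and 100% = XE-991 inhibitor control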
* = called active by the depositor.

For O=C(Nc1ccccc1N1CCCCC1)C1CCN(S(=O)(=O)c2cccc(C(F)(F)F)c2)CC1 the results were KCNQ1 block 6*, KCNQ1 pot inactive, Kir21 inh -0.72, hERG protect -9.3, KCNK9 block inactive, KCNK3 block inactive, KCNQ1 block val 62.0*, CHO KCNQ1 ctr 0.472, KCNQ2 inh 109.7%* and KCNQ1 KCNE1 spec 48.0%*.
`CCOC(=O)c1c(C)[nH]c(C)c1C(=O)CSc1nc2ccccc2n1CCC#N` gave KCNQ1 block inactive, KCNQ1 pot inactive, Kir21 inh -0.39, hERG protect -10.8, KCNK9 block inactive and KCNK3 block inactive.
`Cc1ccc(C(=O)OCC(=O)N2CC(C)CC(C)C2)cc1S(=O)(=O)N1CCOCC1` (stereo not drawn) gave KCNQ1 block inactive, KCNQ1 pot inactive, Kir21 inh 0.17, hERG protect -9.2, KCNK9 block inactive and KCNK3 block inactive.
Screening CC1(C)Cc2c(C#N)c(SCCOc3ccccc3)nc(N3CCOCC3)c2CO1 returned KCNQ1 block 7*, KCNQ1 pot inactive, Kir21 inh 0.02, hERG protect -21.2, KCNK9 block inactive, KCNK3 block -9.39*, KCNQ1 block val 83.5*, CHO KCNQ1 ctr 0.449, KCNQ2 inh 65.3%* and KCNQ1 KCNE1 spec 164.5%*.
`Cc1ccc(NC(=O)Nc2cccnc2)cc1Cl` gave KCNQ1 block 7*, KCNQ1 pot inactive, Kir21 inh -0.02, hERG protect -16.6, KCNK9 block inactive, KCNK3 block inactive, KCNQ1 block val 65.5*, CHO KCNQ1 ctr 0.513, KCNQ2 inh inactive and KCNQ1 KCNE1 spec inactive.
For CCCCNC(=S)Nc1ccc(C(F)(F)F)cc1 the results were KCNQ1 block 8*, KCNQ1 pot inactive, Kir21 inh -0.36, hERG protect -8.1, KCNK9 block inactive, KCNK3 block inactive, KCNQ1 block val 31.5*, CHO KCNQ1 ctr 0.569, KCNQ2 inh inactive and KCNQ1 KCNE1 spec inactive.
`O=C(N/N=C/c1ccccc1)c1[nH]c2ccc(Br)cc2c1-c1ccccc1` gave KCNQ1 block inactive, KCNQ1 pot inactive, Kir21 inh 2.2, hERG protect -7.3, KCNK9 block inactive and KCNK3 block inactive.
For S=C(Nc1ccc(Cl)c(Cl)c1)NC1CCCCC1 the results were KCNQ1 block 6*, KCNQ1 pot inactive, Kir21 inh 0.8, hERG protect -13.9, KCNK9 block inactive, KCNK3 block inactive, KCNQ1 block val 69.0*, CHO KCNQ1 ctr 0.525, KCNQ2 inh inactive and KCNQ1 KCNE1 spec inactive.
`Cc1ccccc1C(=O)Nc1ccc2c(C#N)c3nc4ccccc4nc3n2c1` gave KCNQ1 block 8*, KCNQ1 pot inactive, Kir21 inh -0.56, hERG protect -11.7, KCNK9 block inactive, KCNK3 block inactive, KCNQ1 block val 32.0*, CHO KCNQ1 ctr 0.517, KCNQ2 inh 63.7%* and KCNQ1 KCNE1 spec inactive.
For CCCC(C(=O)N(C)CC(=O)Nc1ccc(N2CCOCC2)cc1)c1ccccc1 (stereo not drawn) the results were KCNQ1 block inactive, KCNQ1 pot inactive, Kir21 inh 0.34, hERG protect -10.6, KCNK9 block inactive and KCNK3 block inactive.
For O=C(Nc1nc2c(s1)COc1ccccc1-2)c1cccs1 the results were KCNQ1 block 7*, KCNQ1 pot inactive, Kir21 inh -0.36, hERG protect -16.4, KCNK9 block inactive, KCNK3 block inactive, KCNQ1 block val 44.0*, CHO KCNQ1 ctr 0.524, KCNQ2 inh 102.0%* and KCNQ1 KCNE1 spec 63.5%*.
C=CCOc1cccc(C(=O)N2CCCC(CCC(=O)NCc3ccccc3F)C2)c1 (stereo not drawn) was read as KCNQ1 block inactive, KCNQ1 pot inactive, Kir21 inh -1.97, hERG protect -4.9, KCNK9 block inactive and KCNK3 block inactive.
COc1ccc2oc(/C=C/N(C)C)c(C(=O)c3ccc(Cl)cc3)c2c1 was read as KCNQ1 block 6*, KCNQ1 pot inactive, Kir21 inh -1.04, hERG protect -15.1, KCNK9 block inactive, KCNK3 block inactive, KCNQ1 block val 114.0*, CHO KCNQ1 ctr 0.351*, KCNQ2 inh 139.0%* and KCNQ1 KCNE1 spec 145.0%*.
For Cc1ccc(-n2nnnc2-c2ccccc2)cc1 the results were KCNQ1 block inactive, KCNQ1 pot inactive, Kir21 inh 0.1, hERG protect -10.5, KCNK9 block inactive and KCNK3 block inactive.
Screening COc1ncnc2c1sc1nc(-c3ccccc3)c3c(c12)CCCC3 returned KCNQ1 block 10*, KCNQ1 pot inactive, Kir21 inh 0, hERG protect -12.7, KCNK9 block inactive, KCNK3 block inactive, KCNQ1 block val 103.0*, CHO KCNQ1 ctr 0.424, KCNQ1 APC inh inactive, KCNQ2 inh 95.7%* and KCNQ1 KCNE1 spec 131.0%*.
`COc1cccc(-n2cc(CNC(=O)C3CCC(=O)N(C4CC4)C3)cn2)c1` (stereo not drawn) gave KCNQ1 block inactive, KCNQ1 pot inactive, Kir21 inh -0.14, hERG protect -3.0, KCNK9 block inactive and KCNK3 block inactive.
CCOc1ccc(-c2cc(C(=O)NCCCn3ccnc3)c3ccccc3n2)cc1 was read as KCNQ1 block 6*, KCNQ1 pot inactive, Kir21 inh -3.11, hERG protect -10.0, KCNK9 block inactive, KCNK3 block inactive, KCNQ1 block val 26.5*, CHO KCNQ1 ctr 0.432, KCNQ2 inh 85.7%* and KCNQ1 KCNE1 spec 43.0%*.
